From ChEMBL document CHEMBL3853263, “Effect of intercalator and Lewis acid-base branched peptide complex formation: boosting affinity towards HIV-1 RRE RNA” (Medchemcomm, 2016) come the findings set out here.

pIC50, pKd: −log10 of the molar value. Activity calls are given as the source filed them. The rule behind the calls is not given here. Numbered stars: 1 amine (or outer) side, 2 acyl side, 3 side chain; on linkers, the order of the positions; unused ones are H or OH. Side chains are listed from the residue outwards. Peptide text beside a SMILES is read from it. * marks the point of attachment. X1 = NCCCC[C@H](N)C(=O)N[C@@H](CCCCNc1c2ccccc2nc2ccccc12)C(=O)*; Benzoyl(4-B(OH)2) = O=C(c1ccc(B(O)O)cc1)*; Acridin9yl = c1ccc2c(*)c3ccccc3nc2c1; εLys = N[C@@H](CCCCN[*:1])C(=O)[*:2]; Suc = O=C(CCC(=O)[*:2])[*:1]

A short description of data set [1]: Binding affinity to HIV1 HXB3 RRE66 RNA. More on the design: species or system Human immunodeficiency virus 1.
The test system of data set [2] is Human immunodeficiency virus 1. In words: Antiviral activity against HIV1 NL4-3 infected in human U87 cells transfected with CD4/CXCR4 assessed as inhibition of viral replication at 40 uM preincubated for 1 hr followed by viral infection for 24 hrs and subsequent compound wash out and addition of additional compound measured at 72 hrs post infection by p24 assay relative to control. Type of data set: functional, U-87MG ATCC. Conditions: Human immunodeficiency virus 1, NL4-3, U-87 MG. The essentials:
(§1)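 U87-CD4/CXCR4 cells are seeded at 1 x 10⁴/well and left to adhere overnight. Compounds come from 1 mM stocks in water, diluted in RPMI. Cells are pretreated for 1 h, then infected with NL4-3 (CXCR4-tropic) at MOI 0.01 for 24 h. Cells are PBS-washed and given fresh medium with more compound. p24 is quantified in supernatant at 72 h post-infection.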

Data set [3] concerns Human immunodeficiency virus 1. In words: Binding affinity to HIV1 wild type 2-aminopurine-labeled RRE-2B RNA assessed as 1:1 binding stoichiometry between compound and RNA at 0.25 to 4 molar ratio of compound/RNA by Job plot method.
Data set [4] deals with Human immunodeficiency virus 1. In words: Antiviral activity against HIV1 NL4-3 infected in human U87 cells transfected with CD4/CXCR4 assessed as inhibition of viral replication preincubated for 1 hr followed by viral infection for 24 hrs and subsequent compound wash out and addition of additional compound measured at 72 hrs post infection by p24 assay. Type of data set: functional, cell-based, U-87MG ATCC. Conditions: for pIC50: Human immunodeficiency virus 1, NL4-3, U-87 MG; for inhibition: U-87MG ATCC. The essentials: as §1

The nature of data set [5]: Cytotoxicity against HIV1 NL4-3 infected human U87 cells transfected with CD4/CXCR4 assessed as decrease in cell viability at 20 to 80 uM after 72 hrs by MTT assay. In kind it is toxicity, cell-based. The following applies: u-87mg atcc.
Data set [6] can be described thus: Cytotoxicity against human U87 cells transfected with CD4/CXCR4 assessed as decrease in cell viability up to 100 uM after 24 hrs by MTT assay. In kind it is toxicity, cell-based. Conditions: u-87mg atcc. The essentials:
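U87 CXCR4 cells are seeded at 1 x 10⁴/well and incubated overnight at 37 °C in 5% CO₂. They are treated with 100, 50 or 10 µM (final) compound for 24 h. Tetrazolium dye is added for 4 h, then solubilization/stop solution for 1 h. A570 is read and normalized to untreated cells set at 1.0.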

Data set [7] concerns Human immunodeficiency virus 1. Description: Binding affinity to HIV1 wild type [32P]-labeled RRE-2B RNA assessed as protection of RNA from RNase T1-induced cleavage by footprinting method. The essentials:
(§2)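 5'-³²P RRE-IIB (10 nM) plus unlabeled RRE-IIB (200 nM) is heated to 95 °C for 3 min and snap-cooled. It is incubated with peptide on ice for 4 h in 10 mM Tris pH 7, 100 mM KCl, 10 mM MgCl₂. Digestion is on ice for 1 h, with RNase T1 at 1 U or RNase A at 20 ng. Cleavage is stopped by precipitation, run on 12% PAGE with 7.5 M urea, and read by autoradiography.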

Data set [8] can be described thus: Binding affinity to HIV1 wild type [32P]-labeled RRE-2B RNA after 4 hrs by electrophoretic mobility shift assay. More on the design: species or system Human immunodeficiency virus 1. The essentials:
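5'-³²P RRE-IIB (4 nM in 2x phosphate buffer, pH 7.0) is refolded at 95 °C for 3 min, then rt for 20 min. It is mixed 1:1 with peptide in water (final 0.001–10 µM) for 4 h at rt. Complexes are resolved by 10% native PAGE at 4 °C. Kd is the 50%-binding concentration from a sigmoidal fit of % RNA bound vs log[peptide]. Triplicates.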

The test system of data set [9] is Human immunodeficiency virus 1. In words: Binding affinity to HIV1 wild type [32P]-labeled RRE-2B RNA assessed as protection of RNA from RNase A-induced cleavage at 0.2 to 20 uM by footprinting method. Summed up: as §2
For data set [10], the system named is Human immunodeficiency virus 1. Description: Antiviral activity against HIV1 NL4-3 infected in human U87 cells transfected with CD4/CXCR4 assessed as inhibition of viral replication at 100 uM preincubated for 1 hr followed by viral infection for 24 hrs and subsequent compound wash out and addition of additional compound measured at 72 hrs post infection by p24 assay. Type of data set: functional, cell-based. Conditions: U-87MG ATCC. The essentials: as §1

The test system of data set [11] is Human immunodeficiency virus 1. In words: Antiviral activity against HIV1 NL4-3 infected in human U87 cells transfected with CD4/CXCR4 assessed as inhibition of viral replication at 10 uM preincubated for 1 hr followed by viral infection for 24 hrs and subsequent compound wash out and addition of additional compound measured at 72 hrs post infection by p24 assay relative to control. In kind it is functional, U-87MG ATCC. Conditions: Human immunodeficiency virus 1, NL4-3, U-87 MG. The essentials: as §1

Data set [12] can be described thus: Binding affinity to HIV1 wild type [32P]-labeled RRE-2B RNA after 30 mins by electrophoretic mobility shift assay. More on the design: species or system Human immunodeficiency virus 1.

In turn, `NCC1O[C@H](O[C@H]2[C@@H](O)[C@H](O[C@@H]3[C@@H](O)[C@H](N)C[C@H](N)[C@H]3O[C@H]3O[C@H](CN)[C@@H](O)[C@H](O)[C@H]3N)O[C@@H]2CNc2c3ccccc3nc3ccccc23)[C@H](N)[C@@H](O)[C@@H]1O` (stereo not given in full) showed a pKd in data set [1] of 8.62.
`CC(C)C[C@H](NC(=O)[C@H](CCCCN)NC(=O)[C@H](CCCCNC(=O)[C@H](CCCCN)NC(=O)[C@H](CCCCN)NC(=O)[C@@H](N)CCCCNc1c2ccccc2nc2ccccc12)NC(=O)[C@H](CCCCN)NC(=O)[C@H](CCCCN)NC(=O)[C@@H](N)CCCCNc1c2ccccc2nc2ccccc12)C(=O)N[C@@H](CCCCNC(=O)c1ccc(B(O)O)cc1)C(=O)N[C@@H](Cc1ccc(O)cc1)C(N)=O` (H-K(Acridin9yl)KKK([Lys-Lys-εLys-Acridin9yl])KLK(Benzoyl(4-B(OH)2))Y-NH2): the inhibition at 40 µM in [2] was determined as 90%. Besides, the result in [3] and in data set [9] was Active. Besides, the negative logarithm of the IC50 (pIC50) in [4] was 5.00. Moreover, the inhibition entry in data set [4] is “Dose-dependent effect”. Further, the Activity entry in [5] was “Non-Toxic”; in data set [6], “Non-Toxic”; in data set [7], “Dose-dependent effect”. Further, the pKd in [8] was 7.22. Besides, the inhibition result in data set [10] is “Active”.
Consider `CC(C)C[C@H](NC(=O)[C@H](CCCCN)NC(=O)[C@H](CCCCNC(=O)[C@H](CCCCN)NC(=O)[C@H](CCCCNc1c2ccccc2nc2ccccc12)NC(=O)[C@@H](N)CCCCN)NC(=O)[C@H](CCCCN)NC(=O)[C@H](CCCCNc1c2ccccc2nc2ccccc12)NC(=O)[C@@H](N)CCCCN)C(=O)N[C@@H](CCCCNC(=O)c1ccc(B(O)O)cc1)C(=O)N[C@@H](Cc1ccc(O)cc1)C(N)=O` (H-KK(Acridin9yl)KK([Lys-X1])KLK(Benzoyl(4-B(OH)2))Y-NH2), for which the inhibition at 40 µM in [2] was determined as 90%. Further, in [4], the negative logarithm of the IC50 (pIC50) was 5.14 and the inhibition entry is “Dose-dependent effect”. Moreover, the Activity entry in data set [5] was “Non-Toxic”. Besides, in [6], the Activity entry was “Dose-dependent effect”. For the same molecule, the inhibition at 10 µM in [11] amounted to 60%. Further, the negative-log Kd (pKd) in [8] is 7.15. Further, the inhibition result in data set [10] was “Active”.
For `C[C@H](NC(=O)[C@H](C)NC(=O)[C@H](C)NC(=O)[C@H](CCCNC(=N)N)NC(=O)[C@H](CCC(N)=O)NC(=O)[C@H](CCCNC(=N)N)NC(=O)[C@H](CCC(=O)O)NC(=O)[C@H](CCCNC(=N)N)NC(=O)[C@H](Cc1c[nH]c2ccccc12)NC(=O)[C@H](CCCNC(=N)N)NC(=O)[C@H](CCCNC(=N)N)NC(=O)[C@H](CCCNC(=N)N)NC(=O)[C@H](CCCNC(=N)N)NC(=O)[C@H](CC(N)=O)NC(=O)[C@H](CCCNC(=N)N)NC(=O)[C@H](CCCNC(=N)N)NC(=O)[C@H](C)NC(=O)[C@H](CCC(N)=O)NC(=O)[C@H](CCCNC(=N)N)NC(=O)[C@@H](NC(=O)CCC(=O)O)[C@@H](C)O)C(=O)N[C@@H](C)C(=O)N[C@@H](CCCNC(=N)N)C(=O)O` (Suc-TRQARRNRRRRWRERQRAAAAR-OH), the negative logarithm of the Kd (pKd) in [12] is 7.00.
